Calls of active or inactive are those of the source.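 How the source made its calls, unless noted: active means fluorescence slope after compound addition differing from the mean of all tested samples at 99.7% confidence, mostly higher but some lower; inactive means the rest.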
Key:
[1] = inhibitors of TNFa-induced NFkB p65 translocation, primary screen, imaging, HUVEC, MLSMR starter and 10KST1 sets (AID 438;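 active means inhibition above 20% together with a positive visual image hit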;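 further: compound added about 3h40 before a 20 min TNFalpha stimulation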;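 on inhibition: signal is the nuclear over cytoplasmic p65 intensity ratio per well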); conditions: HUVEC TNFa-induced p65 nuclear translocation; cell count: measured here: nuclei count (cytotoxicity indicator), at 2.08 µM; inhibition: at 2 µM, stronger effect = higher value, 0% TNFa-plus-vehicle, 100% no-TNFa wells
[2] = reduction of polyQ htt aggregates in cells – imaging, exon1htt(103Q)mCFP cells, high-content imaging, primary screen (AID 483;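 active means visual image review flags a hit and inhibition of aggregation exceeds 20%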;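 further: compound exposure lasted 3 days before fixation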;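 on nuclei count: percent of the per-plate median nuclei count of sample wells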); conditions: exon1htt(103Q)mCFP cell line, aggregate imaging, at 2 µM; inhibition of aggregation: stronger effect = higher value; nuclei count: measured here: cell count, toxicity
[3] = endothelial E-selectin expression blockers – imaging, HUVEC, immunofluorescence, MLSMR starter and 10KST1 sets, primary screen (AID 487;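 active means visually confirmed hit in the image check and inhibition above 20%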;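 on inhibition: signal is fraction of cell area covered by stained E-selectin grains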;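 on nuclei count: 100% = median nuclei count of all wells on the same plate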); conditions: HUVEC TNFalpha-induced E-selectin immunofluorescence imaging, at 2 µM; inhibition: stronger effect = higher value; nuclei count: measured here: cell number, toxicity
[4] = molecular target: Voltage-gated potassium channel subunit beta-2 (Rattus norvegicus) (UniProt P62483); test: inhibitors of rat Kvbeta2 reductase activity – biochemical, NADPH fluorescence, primary screen (AID 622;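 active means fluorescence slope higher than the sample average by over 3 SD, cut at about -0.22 in these data, passing the limit was not always enough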;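 further: slope of raw intensity against log time taken from 70 to 1610 s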); conditions: recombinant KvBeta, 4-cyanobenzaldehyde reduction, at 10 µM, stronger effect = higher value
[5] = molecular target: Voltage-gated potassium channel subunit beta-2 (Rattus norvegicus) (UniProt P62483); test: enhancers of rat Kvbeta2 NADPH turnover – biochemical, NADPH fluorescence, primary screen (AID 623;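 active means NADPH fluorescence slope more negative than the mean of all samples by about 3 SD, 99.7% confidence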;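 further: fluorescence intensity change per second fitted from 20 to 320 s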); conditions: Recombinant KvBeta, NADPH fluorescence decrease slope, 10 min; at 10 µM; stronger effect = lower value
[6] = molecular target: Muscarinic acetylcholine receptor M4 (Homo sapiens) (UniProt P08173); test: M4-linked GIRK flux change, two-sided – cell-based, HEK293 M4/GIRK, thallium flux, BTC-AM, M4 allosteric agonist project, primary screen (AID 625); conditions: at 10 µM, actives lie on both sides;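 further: thallium influx through GIRK channels coupled to M4 in HEK293 cells with BTC-AM dye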
In short: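 assay system = HEK293 cells with M4 receptor and GIRK channels | medium = pH 7.3 thallium assay buffer | doses = 10 µM final, single point | timing = cells overnight at 37 °C, BTC-AM loading 1 h, reads 2 min total | signal = BTC-AM fluorescence, 1 Hz kinetic reads | read-out = post-addition slope, 15–24 s, of baseline-normalized fluorescence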

[7] = blockers of RIG-like receptor reporter activation – cell-based, Sendai virus stimulus, luciferase, 10K MLSCN set, TLR/RLR signaling modifier project, primary screen (AID 602276;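 active means inhibition at or above 50% at 10 µM; inactive means inhibition below 50%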;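 further: firefly luciferase from ISG56 promoter only with Renilla not read in this screen; 0% = Sendai virus plus DMSO and 100% = medium plus DMSO without virus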); conditions: HEK293 RL24 IRF3 luciferase reporter, at 10 µM, stronger effect = higher value
[8] = TLR3 IRF3 reporter activation blockers – cell-based, poly I:C stimulus, luciferase, 10K MLSCN set, primary screen (AID 602277;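 active means inhibition of the reporter signal at or above 50%; inactive means inhibition below 50%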); conditions: HEK293-TLR3 RL24 IRF3 luciferase reporter, at 10 µM, stronger effect = higher value

Sequence of Voltage-gated potassium channel subunit beta-2 (Rattus norvegicus) (P62483 whole entry, looked up): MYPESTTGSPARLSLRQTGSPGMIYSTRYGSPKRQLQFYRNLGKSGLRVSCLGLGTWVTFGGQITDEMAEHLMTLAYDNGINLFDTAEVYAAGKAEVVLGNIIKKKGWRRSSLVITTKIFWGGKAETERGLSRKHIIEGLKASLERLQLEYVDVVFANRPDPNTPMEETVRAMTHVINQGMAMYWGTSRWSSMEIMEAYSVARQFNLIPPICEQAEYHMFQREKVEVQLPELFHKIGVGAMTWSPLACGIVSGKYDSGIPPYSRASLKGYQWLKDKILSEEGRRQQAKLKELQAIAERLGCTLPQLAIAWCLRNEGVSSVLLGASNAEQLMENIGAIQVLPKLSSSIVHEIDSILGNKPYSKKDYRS
Sequence of Muscarinic acetylcholine receptor M4 (Homo sapiens) (P08173 whole entry, looked up): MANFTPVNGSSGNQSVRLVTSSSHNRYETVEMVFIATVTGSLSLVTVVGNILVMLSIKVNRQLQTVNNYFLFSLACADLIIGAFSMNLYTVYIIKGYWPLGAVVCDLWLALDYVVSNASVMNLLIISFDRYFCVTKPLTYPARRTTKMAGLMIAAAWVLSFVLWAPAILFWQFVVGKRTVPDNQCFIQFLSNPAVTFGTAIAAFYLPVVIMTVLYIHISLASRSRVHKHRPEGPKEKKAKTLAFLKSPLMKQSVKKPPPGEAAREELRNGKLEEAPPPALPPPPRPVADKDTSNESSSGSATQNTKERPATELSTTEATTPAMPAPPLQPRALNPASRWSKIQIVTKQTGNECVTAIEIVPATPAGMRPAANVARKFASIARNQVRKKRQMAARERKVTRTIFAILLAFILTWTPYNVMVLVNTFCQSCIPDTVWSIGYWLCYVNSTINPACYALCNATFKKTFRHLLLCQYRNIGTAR

Row | SMILES | cell count [1] | inhibition [1] | inhibition of aggregation [2] | nuclei count [2] | inhibition [3] | nuclei count [3] | fluorescence slope [4] | NADPH fluorescence slope [5] | fluorescence slope [6] | inhibition [7] | inhibition [8]
1 | COc1ccc(C2CC(c3ccc(Cl)cc3)Nc3nc(NC(=O)c4ccco4)nn32)cc1 (stereo not drawn) | 574 | -11.9% (inactive) | -6.2% (inactive) | 98.1% | 27.9% (inactive) | 91.8% | -0.427 (inactive) | -6.7e-05 (inactive) | 0.00611 (inactive) | 14.1% (inactive) | 24.6% (inactive)
2 | Cc1cc(Cl)ccc1OCCCC(=O)N1CCOCC1 | 571 | -1.5% (inactive) | -0.1% (inactive) | 94.9% | -29.2% (inactive) | 112% | -0.503 (inactive) | -0.000205 (inactive) | 0.00464 (inactive) | -29.3% (inactive) | -72.8% (inactive)
3 | CC12CN3CC(C)(CN(C1)C3c1ccc(Br)cc1)C2 (stereo not drawn) | 565 | -1.2% (inactive) | 5.1% (inactive) | 97.5% | -50.4% (inactive) | 96.1% | -0.607 (inactive) | -4.3e-05 (inactive) | 0.00246 (inactive) | 13.8% (inactive) | 13.4% (inactive)
4 | Oc1c(Cl)cc(Cl)c2c1NCCC2 | 313 | 0.4% (inactive) | -13.1% (inactive) | 100% | -47.5% (inactive) | 91.9% | -0.466 (inactive) | -3e-05 (inactive) | 0.00523 (inactive) | 11.2% (inactive) | 31.8% (inactive)
5 | CCOC(=O)C1CCCN(C(=O)c2ccc3c(=O)n(CCOC)c(=S)[nH]c3c2)C1 (stereo not drawn) | 417 | 3.9% (inactive) | -2.5% (inactive) | 81.3% | 20.2% (inactive) | 91.8% | -0.386 (inactive) | -6.4e-05 (inactive) | 0.00594 (inactive) | 6.16% (inactive) | -7.26% (inactive)
6 | COC(=O)c1ccc2ncccc2c1 | 378 | 2.6% (inactive) | 9.1% (inactive) | 106% | -10.4% (inactive) | 95.7% | -0.536 (inactive) | -8.5e-05 (inactive) | 0.00451 (inactive) | -15.2% (inactive) | -24.8% (inactive)
7 | Cc1ccc(S(=O)(=O)NCCC(=O)OCn2nnc3ccccc3c2=O)cc1 | 603 | -0.8% (inactive) | 5% (inactive) | 102% | -272% (inactive) | 119% | -0.454 (inactive) | -4.9e-05 (inactive) | 0.00588 (inactive) | 15.2% (inactive) | 28% (inactive)
8 | Cc1cc(NC(=O)CCC(=O)N(CC2CCCO2)C(C(=O)NC2CCCC2)c2ccccc2C)no1 (stereo not drawn) | 341 | 0% (inactive) | 26.9% (inactive) | 63.6% | -106% (inactive) | 117% | -0.453 (inactive) | -5.7e-05 (inactive) | 0.00469 (inactive) | 20.9% (inactive) | 21.7% (inactive)
9 | COc1cc(OC)cc(C(=O)NCc2n[nH]c(=S)n2-c2ccccc2OC)c1 | 385 | 0% (inactive) | -6.2% (inactive) | 112% | -29.2% (inactive) | 83% | -0.329 (inactive) | -6.5e-05 (inactive) | 0.00633 (inactive) | 7.57% (inactive) | 6.78% (inactive)
10 | COC(=O)c1ccccc1NC(=O)c1noc2c1CCC2 | 251 | 0.3% (inactive) | 6.7% (inactive) | 100% | -15.1% (inactive) | 120% | -0.597 (inactive) | -2.5e-05 (inactive) | 0.0051 (inactive) | 13.1% (inactive) | 22.8% (inactive)
11 | CC(C)CCNC(=O)CCNS(=O)(=O)c1ccc(Cl)cc1 | 538 | -19.2% (inactive) | 1.9% (inactive) | 79.8% | -36.9% (inactive) | 91.3% | -0.566 (inactive) | -1.2e-05 (inactive) | 0.00577 (inactive) | 22.9% (inactive) | 25.9% (inactive)
12 | CCOC(=O)c1c(NCc2ccc3c(c2)OCO3)c2ccccc2[nH]c1=O | 509 | -9.9% (inactive) | 16.6% (inactive) | 94.1% | -51.7% (inactive) | 111% | -0.252 (inactive) | -2.6e-05 (inactive) | 0.00507 (inactive) | 12.5% (inactive) | -13.3% (inactive)
13 | Cn1c(SCc2ccc3c(c2)OCO3)nnc1-c1ccccc1 | 344 | 9.8% (inactive) | 15.3% (inactive) | 93.9% | -72.5% (inactive) | 126% | -0.526 (inactive) | 4.8e-05 (inactive) | 0.00602 (inactive) | -9.99% (inactive) | -38.3% (inactive)
14 | O=S(=O)(Cc1ccc(Cl)cc1)Nc1ccc2c(c1)OCO2 | 291 | -12.5% (inactive) | 10.4% (inactive) | 99.4% | -35.3% (inactive) | 123% | -0.454 (inactive) | -5.8e-05 (inactive) | 0.00401 (inactive) | 7.86% (inactive) | 9.38% (inactive)
15 | Cc1ccc(CS(=O)(=O)CCC(=O)NCC2CCCO2)cc1 (stereo not drawn) | 470 | 7% (inactive) | 1.1% (inactive) | 99.3% | -191% (inactive) | 121% | -0.31 (inactive) | -4.6e-05 (inactive) | 0.00623 (inactive) | 6.62% (inactive) | 8.68% (inactive)
16 | CCOc1cc(N2CCOCC2)c(OCC)cc1NC(=O)CSc1cccc[n+]1[O-] | 506 | 10.6% (inactive) | 2.4% (inactive) | 109% | -56.8% (inactive) | 115% | -0.506 (inactive) | -0.000267 (inactive) | 0.00543 (inactive) | 15.1% (inactive) | 18.2% (inactive)
17 | O=c1cc(CSc2nnc(COc3ccc(Cl)cc3)o2)c2ccccc2[nH]1 | 544 | -6.2% (inactive) | 8% (inactive) | 98.4% | -46.6% (inactive) | 153% | -0.497 (inactive) | 7.1e-08 (inactive) | 0.00464 (inactive) | 1.93% (inactive) | -11.9% (inactive)
18 | Cc1cc(NC(=O)CCC(=O)N(CCc2ccccc2)C(C(=O)NC2CCCC2)c2ccco2)no1 (stereo not drawn) | 592 | -7.5% (inactive) | -11.5% (inactive) | 102% | 6.8% (inactive) | 101% | -0.483 (inactive) | 0.000137 (inactive) | 0.00558 (inactive) | 4.62% (inactive) | 19.1% (inactive)
19 | O=C(c1cccc(Cl)c1)N1CCN(Cc2ccncc2)CC1 | 702 | 3.1% (inactive) | 1.7% (inactive) | 106% | -87.8% (inactive) | 109% | -0.537 (inactive) | 0.000145 (inactive) | 0.00543 (inactive) | 3.71% (inactive) | 7.08% (inactive)
20 | COc1ccccc1N1CCN(c2nc3ccccc3nc2C(C#N)C(=O)OC(C)C)CC1 (stereo not drawn) | 518 | 1% (inactive) | -12.2% (inactive) | 119% | -72.9% (inactive) | 191% | -0.523 (inactive) | -0.000323 (inactive) | 0.00467 (inactive) | -13.1% (inactive) | -6.25% (inactive)
21 | CCCCc1cc(=O)oc2c(CN3CCCC3)c(O)c(Cl)cc12 | 531 | -12.6% (inactive) | -16.7% (inactive) | 46.6% | 26.1% (inactive) | 89.4% | -0.00586 (active) | 0 (inactive) | 0.00532 (inactive) | 20% (inactive) | 19.7% (inactive)
22 | Cc1ccc(S(=O)(=O)N2CCOCC2)cc1C(=O)Nc1ccccn1 | 542 | -49% (inactive) | -23.1% (inactive) | 106% | -75.1% (inactive) | 111% | -0.346 (inactive) | -3.9e-05 (inactive) | 0.00587 (inactive) | 7.52% (inactive) | 12% (inactive)
23 | CCOC(=O)N1CCN(c2cc3nccnc3cc2F)CC1 | 412 | 3.1% (inactive) | -5.3% (inactive) | 113% | -54.5% (inactive) | 111% | -0.173 (inactive) | -4.3e-05 (inactive) | 0.00552 (inactive) | 10.4% (inactive) | -18.8% (inactive)
24 | Cc1c2c(nc3nc4ccccc4n13)CC(C)(C)CC2=O | 632 | 8.2% (inactive) | -6.2% (inactive) | 109% | -63.4% (inactive) | 106% | -0.603 (inactive) | -2.5e-05 (inactive) | 0.00409 (inactive) | 16.3% (inactive) | 28.8% (inactive)
25 | [O-][n+]1c2c(nn1-c1ccccc1Cl)-c1nonc1CC2 | 593 | -26.9% (inactive) | -16.7% (inactive) | 112% | -1.8% (inactive) | 95% | -0.351 (inactive) | -7.7e-05 (inactive) | 0.00719 (inactive) | 12% (inactive) | 5.67% (inactive)
26 | CCn1nnc(NC(=O)c2cc3ccccc3o2)n1 | 332 | 0.5% (inactive) | 7.1% (inactive) | 87.2% | -51% (inactive) | 102% | -0.297 (inactive) | -7.3e-06 (inactive) | 0.00628 (inactive) | -50.7% (inactive) | -120% (inactive)
27 | Cc1ccc(Cl)cc1NC(=O)CSc1nnc(C)n1-c1ccccc1 | 783 | -5.4% (inactive) | -28.9% (inactive) | 100% | -16% (inactive) | 96% | -0.551 (inactive) | -4.3e-05 (inactive) | 0.00502 (inactive) | 21.8% (inactive) | 23.3% (inactive)
28 | COC(=O)C(C)Sc1nc2c(c(=O)n(C)c(=O)n2C)n1Cc1cccc(C)c1 (stereo not drawn) | 474 | 3.8% (inactive) | -2.4% (inactive) | 99.3% | -27.3% (inactive) | 117% | -0.553 (inactive) | -3.9e-05 (inactive) | 0.00598 (inactive) | 18.9% (inactive) | 26.2% (inactive)

Reference: PubChem BioAssay
